This is an account of results in publication PMC8649585 (Neoplasia (New York, N.Y.), 2021).

Read-outs that look alike come from different tables or passages of the source.

Assay [1] has as its system J82 cells. Description: Cell proliferation assay. The assay is classed as cell-based.
Assay [2] relates to KMS-11 cells. Put plainly: Cell proliferation assay. The assay is classed as cell-based.
In assay [3] the test system is MDA-MB-453 cells. Description: Cell proliferation assay. The class given is cell-based. In outline:
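MDA-MB-453 cells (DMEM, 10% FBS, 37 °C, 5% CO2) were plated at 5 × 10^3 per well in 96-well plates. Test compound was added at 10 doses in 3-fold serial dilution for 72 h. Viability was read by CellTiter-Glo luminescence, and GI50 was derived from the dose-response curves.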

For assay [4], the system named is AN3-CA cells. Description: Cell proliferation assay. Particulars: 72 h. The assay is classed as cell-based.
For assay [5], the system named is HEP3B cells. Put plainly: Cell proliferation assay. The class given is cell-based, human. As to conditions: 72 h. An outline of the steps: (§1)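 Seeding was 5 × 10^3 cells per well in 96-well plates: HEP3B in DMEM, HUH7 and HEPG2 in RPMI1640, all with 10% FBS at 37 °C under 5% CO2. Cells received 10 doses of test compound in 3-fold serial dilution for 72 h. Viability was read by CellTiter-Glo luminescence.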

Assay [6] relates to HUH7 cells. Put plainly: Cell proliferation assay. The class given is cell-based, human. An outline of the steps:
as §1

Assay [7] relates to HEPG2 cells. Description: Cell proliferation assay. The assay is classed as cell-based, human. Particulars: FGFR4 overexpression, HCC. In outline:
as §1

In assay [8] the test system is phosphorylation of FGFR and downstream molecules (PLCγ, FRS2α, AKT, ERK1/2) in HUH7 cells. Put plainly: Western blot of FGFR signaling. The assay is classed as cell-based, human. As to conditions: dose-dependent. In outline: (§2)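 After SDS-PAGE, proteins were transferred to nitrocellulose and blocked in 5% milk in TBS-T. Rabbit antibodies (FGFR4, pFGFR, pERK, pFRS2α, pPLCγ, β-actin) were applied overnight at 4 °C, then secondary for 1 h. Detection was by ECL with densitometry.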
(Immunoblotting shows a protein as a band on a membrane.)

For assay [9], the target named is FGFR1 V561M (Homo sapiens, UniProt P11362, V561M). Description: Radiometric biochemical kinase assay. Particulars: ATP 10 µM.
FGFR1 V561M, sequence (P11362 22-822 V561M): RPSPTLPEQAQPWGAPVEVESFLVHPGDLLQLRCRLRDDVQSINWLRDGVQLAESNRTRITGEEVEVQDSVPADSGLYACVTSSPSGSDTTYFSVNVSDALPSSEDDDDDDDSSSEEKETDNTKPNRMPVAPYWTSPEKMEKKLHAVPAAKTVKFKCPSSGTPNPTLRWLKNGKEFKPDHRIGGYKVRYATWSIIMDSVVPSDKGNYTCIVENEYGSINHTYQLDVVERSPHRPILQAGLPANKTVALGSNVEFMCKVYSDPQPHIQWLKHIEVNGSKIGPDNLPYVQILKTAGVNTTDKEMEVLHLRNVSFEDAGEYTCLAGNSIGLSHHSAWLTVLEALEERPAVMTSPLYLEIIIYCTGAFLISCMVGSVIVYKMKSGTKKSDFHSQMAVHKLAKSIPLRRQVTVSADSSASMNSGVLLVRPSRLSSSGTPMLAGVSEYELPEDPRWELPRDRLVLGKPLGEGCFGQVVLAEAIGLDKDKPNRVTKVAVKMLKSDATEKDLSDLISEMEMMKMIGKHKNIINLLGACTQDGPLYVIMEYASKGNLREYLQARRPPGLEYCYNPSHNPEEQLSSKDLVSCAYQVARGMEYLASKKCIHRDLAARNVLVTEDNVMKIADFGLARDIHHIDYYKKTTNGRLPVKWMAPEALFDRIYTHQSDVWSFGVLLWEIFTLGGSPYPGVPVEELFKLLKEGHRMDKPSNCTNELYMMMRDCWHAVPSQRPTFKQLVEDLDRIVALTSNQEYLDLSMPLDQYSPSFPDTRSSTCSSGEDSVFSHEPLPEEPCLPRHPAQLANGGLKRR
Assay [10] relates to phosphorylation of FGFR and downstream molecules (PLCγ, FRS2α, AKT, ERK1/2) in HEP3B cells. Description: Western blot of FGFR signaling. The assay is classed as cell-based, human. As to conditions: dose-dependent. An outline of the steps: as §2
Assay [11] concerns the target FGFR2 N549H (Homo sapiens, UniProt P21802, N549H). Description: Radiometric biochemical kinase assay. Particulars: ATP 10 µM.
Assay [12] has as its system HUH7 cells. Put plainly: Soft agar anchorage-independent growth assay. The class given is cell-based, human. As to conditions: GNF-7 0.1 or 0.5 µM, SIJ1263 0.01 or 0.05 µM, 3 weeks. In outline: (§3)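 The base layer was 0.5% agar in DMEM in 6-well plates. Cells were suspended in 2× DMEM with 0.7% agar (0.35% agar per legend) at 5 × 10^3 cells per well and overlaid with medium containing test compound. Plates were incubated for 3 weeks at 37 °C under 5% CO2. Colonies were stained with iodonitrotetrazolium chloride in PBS and imaged.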

Assay [13] concerns the target FGFR2 WT (Homo sapiens, UniProt P21802). Put plainly: Radiometric biochemical kinase assay. As to conditions: ATP 10 µM.
Assay [14] has as its system HEP3B cells. Description: Soft agar anchorage-independent growth assay. The class given is cell-based, human. As to conditions: GNF-7 0.1 or 0.5 µM, SIJ1263 0.01 or 0.05 µM, 3 weeks. In outline:
as §3

For assay [15], the target named is FGFR4 WT (Homo sapiens, UniProt P22455). Put plainly: Radiometric biochemical kinase assay.
FGFR4 WT, sequence (P22455 22-802): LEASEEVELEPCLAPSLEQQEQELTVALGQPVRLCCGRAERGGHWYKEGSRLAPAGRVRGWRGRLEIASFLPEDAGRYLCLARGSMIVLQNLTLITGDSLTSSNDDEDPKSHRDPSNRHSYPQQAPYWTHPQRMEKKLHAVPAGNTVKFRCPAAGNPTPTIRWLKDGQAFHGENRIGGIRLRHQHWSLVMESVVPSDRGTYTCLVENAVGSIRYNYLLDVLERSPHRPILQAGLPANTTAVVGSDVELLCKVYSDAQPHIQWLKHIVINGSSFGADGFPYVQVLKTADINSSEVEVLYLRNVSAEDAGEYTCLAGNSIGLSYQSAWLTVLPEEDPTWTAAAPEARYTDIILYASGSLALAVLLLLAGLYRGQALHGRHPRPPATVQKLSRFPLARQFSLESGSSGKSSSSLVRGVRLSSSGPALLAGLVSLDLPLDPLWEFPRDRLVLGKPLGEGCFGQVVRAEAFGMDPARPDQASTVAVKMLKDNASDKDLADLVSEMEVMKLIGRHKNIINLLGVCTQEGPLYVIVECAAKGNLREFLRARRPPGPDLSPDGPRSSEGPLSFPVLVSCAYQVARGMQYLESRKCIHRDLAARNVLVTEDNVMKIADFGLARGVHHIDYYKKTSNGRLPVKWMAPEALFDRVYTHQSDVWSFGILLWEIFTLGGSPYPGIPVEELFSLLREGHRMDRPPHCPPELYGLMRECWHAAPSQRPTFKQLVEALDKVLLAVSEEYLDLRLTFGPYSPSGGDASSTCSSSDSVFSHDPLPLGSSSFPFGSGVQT
Assay [16] concerns HEP3B cells. Put plainly: Apoptosis assay. The assay is classed as cell-based, human. Particulars: 24 h. In outline:
(§4)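 Cells (1 × 10^5) were treated with test compound for 24 h, then harvested and stained with Alexa Fluor 488 annexin V and propidium iodide per kit instructions, and analysed by flow cytometry. Culture: HEP3B and SK-HEP1 in DMEM, HUH7 in RPMI1640, each with 10% FBS and antibiotic-antimycotic, at 37 °C under 5% CO2.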

For assay [17], the system named is HUH7 cells. Description: Cell cycle analysis. The assay is classed as cell-based, human. Particulars: 18 h. An outline of the steps:
(§5)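 Cells seeded at 1 × 10^5 on 60 mm plates and exposed to test compound for 18 h. They were then fixed in 70% ethanol and resuspended in PBS containing 50 μg/mL propidium iodide. DNA content was measured by flow cytometry to give the cell cycle phase distribution.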

For assay [18], the system named is HUH7 cells. Put plainly: Scratch wound healing migration assay. The class given is cell-based, human. Particulars: GNF-7 0.01 or 0.05 μM, SIJ1263 0.002 or 0.005 μM, PD173074 0.1 μM, 36 h.
Assay [19] deals with HEP3B cells. Description: Cell cycle analysis. The class given is cell-based, human. Particulars: 18 h. In outline: as §5
Assay [20] has as its system HEP3B cells. Description: Invasion assay. The class given is cell-based, human. Particulars: low concentrations. In outline:
(§6)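 Cells (HUH7 in RPMI1640, HEP3B in DMEM) were serum-starved for 12 h. They were then seeded at 5.0 × 10^4 cells per chamber into 8 μm ECMatrix-coated transwell chambers (QCM collagen invasion kit). Test compound was added and chambers were incubated at 37 °C under 5% CO2. Invaded cells were stained with 0.005% crystal violet in PBS.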

For assay [21], the system named is SK-HEP1 cells. Put plainly: Apoptosis assay. As to conditions: 24 h. The assay is classed as cell-based. In outline: as §4
The target of assay [22] is FGFR1 WT (Homo sapiens, UniProt P11362). Description: Radiometric biochemical kinase assay. Particulars: ATP 10 µM.
FGFR1 WT, sequence (P11362 22-822): as the sequence (P11362 22-822 V561M) above, with M540V counted along it
The subject of assay [23] is SK-HEP1 cells. Description: Cell cycle analysis. Particulars: 18 h. The class given is cell-based.
In assay [24] the test system is HUH7 cells. Put plainly: Invasion assay. The class given is cell-based, human. As to conditions: low concentrations. In outline: as §6
Assay [25] deals with SK-HEP1 cells. Description: Soft agar anchorage-independent growth assay. The class given is cell-based. Particulars: 5 µM, 3 weeks. An outline of the steps:
as §3

The test system of assay [26] is HUH7 cells. Description: Apoptosis assay. The class given is cell-based, human. As to conditions: 24 h. In outline:
as §4

Assay [27] deals with HEP3B cells. Put plainly: Scratch wound healing migration assay. As to conditions: GNF-7 0.01 or 0.05 μM, SIJ1263 0.002 or 0.005 μM, PD173074 0.1 μM. The assay is classed as cell-based, human.

FGFR2 N549H, sequence (P21802 22-821 N549H): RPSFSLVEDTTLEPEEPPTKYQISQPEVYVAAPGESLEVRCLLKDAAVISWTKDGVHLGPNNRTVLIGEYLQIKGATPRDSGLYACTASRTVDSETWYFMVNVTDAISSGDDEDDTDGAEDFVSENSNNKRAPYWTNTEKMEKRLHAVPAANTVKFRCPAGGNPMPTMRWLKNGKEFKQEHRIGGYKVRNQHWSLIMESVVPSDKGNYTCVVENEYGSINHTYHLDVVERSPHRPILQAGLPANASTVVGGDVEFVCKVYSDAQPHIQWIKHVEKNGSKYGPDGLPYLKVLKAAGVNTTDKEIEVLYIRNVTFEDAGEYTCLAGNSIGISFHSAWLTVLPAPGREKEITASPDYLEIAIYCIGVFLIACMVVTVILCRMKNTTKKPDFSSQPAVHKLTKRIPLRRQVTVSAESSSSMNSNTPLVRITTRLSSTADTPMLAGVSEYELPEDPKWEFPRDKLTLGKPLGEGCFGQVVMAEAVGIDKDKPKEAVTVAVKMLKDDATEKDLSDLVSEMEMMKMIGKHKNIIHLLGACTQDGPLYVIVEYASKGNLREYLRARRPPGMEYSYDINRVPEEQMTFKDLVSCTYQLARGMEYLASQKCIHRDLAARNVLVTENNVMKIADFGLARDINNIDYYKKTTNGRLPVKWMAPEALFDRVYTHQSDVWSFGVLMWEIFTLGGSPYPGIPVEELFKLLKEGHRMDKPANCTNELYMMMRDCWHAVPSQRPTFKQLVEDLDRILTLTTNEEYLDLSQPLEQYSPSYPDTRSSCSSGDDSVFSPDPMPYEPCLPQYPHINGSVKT
FGFR2 WT, sequence (P21802 22-821): as the sequence (P21802 22-821 N549H) above, with H528N counted along it

As a reminder, the GI50 is the concentration at which growth is held to half of that of the control. A low value points to more potent growth inhibition. In the case of `C=CC(=O)Nc1cccc(C)c1Nc1ncc2cc(-c3c(Cl)c(OC)cc(OC)c3Cl)ccc2n1` [BLU9931], the GI50 is 5870 ± 580 nM in assay [1] (Homo sapiens, J82, 72 h); 541 ± 10 nM in assay [2] (Homo sapiens, KMS-11, 72 h); 2150 ± 380 nM in assay [3] (Homo sapiens, MDA-MB-453, 72 h); 9200 ± 450 nM in assay [4] (Homo sapiens); 4220 ± 1030 nM in [5] (Homo sapiens, Hep3B); 715 ± 100 nM in assay [6] (Homo sapiens, Huh-7, 72 h).
Regarding `CNC(=O)c1cc(Oc2ccc(NC(=O)Nc3ccc(Cl)c(C(F)(F)F)c3)cc2)ccn1` [sorafenib], the GI50 in assay [7] (Homo sapiens, HepG2, 72 h) came out at 8560 ± 1450 nM; in assay [5] (Homo sapiens, Hep3B), 5420 ± 1120 nM; in assay [6] (Homo sapiens, Huh-7, 72 h), 9590 ± 2060 nM.
One may read the IC50 as the concentration that gives 50% inhibition. Take `Cc1ccc(Nc2ncc3c(n2)N(C)C(=O)N(c2cc(NC(=O)c4cccc(C(F)(F)F)c4)ccc2C)C3)cn1` [GNF-7]: the “phosphorylation of FGFR and downstream signaling molecules” value in [8] and in assay [10] was “inhibiting significantly phosphorylation” each time. The IC50 amounted to 7540 nM in assay [9]; 7 nM in assay [11]; 20 nM in assay [13]; 4 nM in assay [15] (FGFR4 WT, radiometric, ATP 10 µM); 4.17 nM in [15] (read-out: IC50 against FGFR4, wtFGFR4); 11 nM in assay [22]. Besides, the GI50 was 50 ± 10 nM in assay [1] (J82, FGFR3 K652E, urinary bladder, 72 h); 15 nM in assay [2] (KMS-11, FGFR3 Y373C, myeloma, 72 h); 443 ± 70 nM in assay [3] (MDA-MB-453, FGFR4 overexpression, breast cancer, 72 h); 366 ± 70 nM in assay [7] (72 h); 17 nM in [4] (FGFR2 N549K/K310R, endometrium); 373 ± 150 nM in assay [5] (HEP3B, FGFR4 overexpression, HCC). This compound also registered a GI50 in [6] (HUH7, FGFR4 overexpression, HCC, 72 h) of 60 ± 10 nM. The suppression of colony-formation entry in assay [12] and in [14] was “almost completely” throughout. The apoptosis induction entry in [16] was “inducing apoptosis”; in assay [21], “little effects”; in assay [26], “inducing apoptosis”. The cell cycle distribution result in assay [17] and in assay [19] was “induce G0/G1 phase cell cycle arrest with decrease in the S phase” each time. The “wound healing (migration)” value in [18] and in assay [27] was “substantially reduced” throughout. The effect on invasion result in assay [20] and in [24] was “remarkably attenuate invasion” throughout. Moreover, the “induction of G0/G1 phase cell cycle arrest” value in [23] was “little effects”. Further, the “block of colony formation” value in assay [25] is recorded as 11%.
Consider `CCN1CCN(c2ccc(Nc3cc(N(C)C(=O)Nc4c(Cl)c(OC)cc(OC)c4Cl)ncn3)cc2)CC1` [BGJ398, 3-(2,6-dichloro-3,5-dimethoxy-phenyl)-1-{6-[4-(4-ethyl-piperazin-1-yl)-phenylamino]-pyrimidin-4-yl}-1-methyl-urea], for which the GI50 in assay [1] (Homo sapiens, J82, 72 h) came to 2840 ± 1570 nM; in assay [2] (Homo sapiens, KMS-11, 72 h), 143 ± 100 nM; in assay [3] (Homo sapiens, MDA-MB-453, 72 h), 2640 ± 280 nM; in assay [7] (Homo sapiens, HepG2, 72 h), 5370 ± 1100 nM; in [4] (Homo sapiens), 57 ± 10 nM; in assay [5] (Homo sapiens, Hep3B), 1370 ± 140 nM. Moreover, halving of growth in assay [6] (Homo sapiens, Huh-7, 72 h) (GI50) required 157 ± 120 nM.
Consider `CCN(CC)CCCCNc1ncc2cc(-c3cc(OC)cc(OC)c3)c(NC(=O)NC(C)(C)C)nc2n1` [PD173074], for which the GI50 in assay [1] (Homo sapiens, J82, 72 h) was 975 ± 450 nM; in [2] (Homo sapiens, KMS-11, 72 h), 64 ± 20 nM; in [3] (Homo sapiens, MDA-MB-453, 72 h), > 10000 nM; in assay [7] (72 h), 13400 ± 3600 nM; in assay [7] (Homo sapiens, HepG2, 72 h), > 10000 nM; in [4] (Homo sapiens), 973 ± 2550 nM. Besides, the GI50 in assay [5] (Homo sapiens, Hep3B) worked out at 2500 ± 490 nM; in assay [6] (Homo sapiens, Huh-7, 72 h), 598 ± 240 nM. Moreover, in assay [15], the IC50 came out at 97 nM. Further, the “wound healing (migration)” value in [18] and in assay [27] was “moderately reduced the wound healing” throughout. Further, the effect on invasion result in [20] and in assay [24] was “little effect on invasion capability” each time.
